Consider 28 molecules from ChEMBL document CHEMBL3877295, “Discovery of novel 3-hydroxypicolinamides as selective inhibitors of HIV-1 integrase-LEDGF/p75 interaction” (Eur J Med Chem, 2017).

Data set [1] is described as follows: Inhibition of HIV1 recombinant GST/His-tagged integrase strand transfer activity expressed in Escherichia coli BL21(DE3) using 5'-end 32P labeled linear 21-mer substrate preincubated for 30 mins followed by substrate addition measured after 1 hr by PAGE analysis. More on the design: species or system Human immunodeficiency virus 1. In outline: (§1)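 Recombinant wild-type integrase (200 nM final) preincubated with inhibitor in 50 mM NaCl, 1 mM HEPES pH 7.5, 10% glycerol, 7.5 mM MnCl2, 0.1 mg/mL BSA. Substrate: 21-mer top strand 5'-labelled with [γ-32P]ATP by T4 polynucleotide kinase, kinase heat-killed at 95 °C for 15 min, annealed to 1.5-fold molar excess bottom strand, and spin-column cleaned.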

A short description of data set [2]: Inhibition of HIV1 His6-tagged integrase/FLAG-tagged LEDGF/p75 protein-protein interaction expressed in Escherichia coli BL21(DE3) preincubated with integrase for 30 mins followed by LEDGF/p75 addition measured after 60 mins by AlphaScreen assay. The method in brief:
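His6-integrase (300 nM final) preincubated with compound […] for 30 min at 4 °C. FLAG-LEDGF/p75 (300 nM final) added for 60 min at 4 °C. Ni-chelate donor and anti-FLAG acceptor beads (20 µg/mL each) added for 1 h at 30 °C, then acceptor emission read.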
On the technique in general: Bead proximity is the source of the signal in Alpha formats.

A short description of data set [3]: Cytotoxicity against human C8166 cells assessed as reduction in cell viability after 72 hrs by MTT assay. It is filed as toxicity, cell-based. On the technique in general: Tetrazolium assays rely on reduction of a dye to a coloured formazan, in cell work by metabolically active cells.
Data set [4] relates to Human immunodeficiency virus 1. As to the kind of experiment: Antiviral activity against HIV1 3B infected in human C8166 cells assessed as reduction in virus-induced cytopathic effect by MTT assay. It counts as functional, cell-based. The settings on record: Human immunodeficiency virus 1, 3B. On the technique in general: Damage to the host cells serves as the signal in cytopathic effect assays.

The nature of data set [5]: Inhibition of HIV1 recombinant GST/His-tagged integrase 3'-processing activity expressed in Escherichia coli BL21(DE3) assessed as reduction in 19-mer product using 5'-end 32P labeled linear 21-mer substrate preincubated for 30 mins followed by substrate addition measured after 1 hr by PAGE analysis. More on the design: species or system Human immunodeficiency virus 1. In outline:
as §1

Data set [6] can be described thus: Therapeutic Index, ratio of CC50 for human C8166 cells to EC50 for HIV1 3B infected in human C8166 cells. It counts as cell-based. The settings on record: read-out: Ratio CC50/EC50.
The nature of data set [7]: Cytotoxicity against human MT4 cells assessed as reduction in cell viability after 72 hrs by MTT assay. It is filed as toxicity, cell-based.
A short description of data set [8]: Therapeutic Index, ratio of CC50 for human MT4 cells to EC50 for HIV1 3B infected in human MT4 cells. It counts as cell-based. The settings on record: read-out: Ratio CC50/EC50.
For data set [9], the system named is Human immunodeficiency virus 1. As to the kind of experiment: Antiviral activity against HIV1 3B infected in human MT4 cells assessed as reduction in virus-induced cytopathic effect by MTT assay. It counts as functional, cell-based. The conditions noted are these: Human immunodeficiency virus 1, 3B.
A short description of data set [10]: Inhibition of HIV1 GST-tagged integrase and His6-tagged integrase mutant dimerization expressed in Escherichia coli BL21(DE3) after overnight incubation by AlphaScreen assay. More on the design: species or system Human immunodeficiency virus 1.

Molecules are shown by their SMILES.

By IC50 is commonly meant the concentration that inhibits the measured activity by half. With `Nc1cccc(C(=O)NCc2ccco2)c1O`, the IC50 in data set [1] is more than 100 µM; in [2], 51 µM.
A word on the CC50: it is the concentration giving 50% cytotoxicity. Usually EC50 stands for the concentration giving half of the maximal effect. `CCCCNC(=O)c1ncccc1O`: the IC50 in data set [1], in [5] and in data set [2] was more than 20 µM each time. In addition, the CC50 at 72 h in data set [3] was more than 1000 µM. Also, the EC50 in data set [4] was more than 500 µM.
With `O=C(Nc1ccc(F)cc1)c1ncccc1O`, the selectivity ratio in [6] is more than 45. The IC50 in [1] was more than 20 µM; in data set [5], more than 20 µM; in data set [2], 8 µM. Also, in [3], the cytotoxic concentration (CC50) at 72 h is more than 860 µM. For the same molecule, the EC50 in data set [4] is 19.4 µM.
In the case of `O=C(NCc1ccco1)c1cccnc1O`, in data set [2], the IC50 is more than 100 µM.
`COc1cccnc1C(=O)NCc1ccc(F)cc1`: the half-inhibitory concentration (IC50) in data set [1], in data set [5] and in data set [2] was more than 20 µM throughout.
As for `C=C(C)CN(Cc1ccc(F)cc1)C(=O)c1ncccc1O`, the cytotoxic concentration (CC50) at 72 h in data set [7] amounted to 272 µM. Moreover, the half-inhibitory concentration (IC50) in data set [1], in data set [5] and in data set [2] was more than 20 µM in each case. For the same molecule, the selectivity ratio in data set [8] was less than 1. Further, the EC50 in [9] was 279 µM.
Take `O=C(NCc1ccc(F)cc1)c1ncccc1O`: the IC50 in data set [10] is 6.1 µM; in data set [1], more than 20 µM; in data set [5] it was more than 20 µM; in data set [2] it was 8.6 µM. The selectivity ratio in data set [6] worked out at 1.5. For the same molecule, in [3], the CC50 at 72 h was determined as 114 µM. For the same molecule, the EC50 in data set [4] stood at 77.6 µM.
As to `COc1cc(CNC(=O)c2ncccc2O)cc(OC)c1OC`, the concentration for half-maximal inhibition (IC50) in data set [10] is 9.8 µM; in [1] it was more than 20 µM; in data set [5] it was more than 20 µM; in [2] it was 2.5 µM. For the same molecule, the selectivity ratio in data set [6] was more than 9. The CC50 at 72 h in [3] is more than 500 µM. Also, the EC50 in data set [4] turned out to be 58.7 µM.
In the case of `O=C(NCC1CCCCC1)c1ncccc1O`, the selectivity ratio in [6] is 2.1. Further, the IC50 in [1] was more than 20 µM; in data set [5] it was more than 20 µM; in data set [2], 19 µM. For the same molecule, the CC50 at 72 h in [3] was 137 µM. Also, in data set [4], the EC50 was determined as 66.2 µM.
As for `Nc1ccc(CNC(=O)c2ncccc2O)cc1`, the IC50 in data set [10] was 4 µM; in [1], more than 20 µM; in [5], more than 20 µM; in [2], 1.7 µM. Further, the selectivity ratio in data set [6] was more than 2.3. Besides, the CC50 at 72 h in [3] was more than 596 µM. Moreover, the EC50 in data set [4] amounted to 260 µM.
In the case of `O=C(NCc1ccc(F)cc1)c1ncccc1F`, the IC50 in [1], in data set [5] and in data set [2] was more than 20 µM each time.
Turning to `O=C(NCc1ccc(F)c(Cl)c1)c1ncccc1O`, the selectivity ratio in [6] was 16. Further, the IC50 in data set [1] is more than 20 µM; in [5] it was more than 20 µM; in [2] it was 4.2 µM. Further, the CC50 at 72 h in data set [3] turned out to be 310 µM. The EC50 in [4] came to 19.2 µM.
As to `O=C(NCc1ccc(F)cc1)c1ccc(O)cn1`, the IC50 in data set [1], in data set [5] and in data set [2] was more than 20 µM each time.
Take `O=C(NCc1ccc(F)cc1)c1ccccn1`: the IC50 in [1], in data set [5] and in [2] was more than 20 µM in each case.
As to `O=C(NCc1ccc2[nH]ccc2c1)c1ncccc1O`, the IC50 in data set [10] was 8 µM; in [1] it was more than 20 µM; in [5], more than 20 µM; in data set [2], 4.6 µM. The selectivity ratio in data set [6] came out at 2. Besides, the CC50 at 72 h in data set [3] turned out to be 138 µM. The EC50 in data set [4] stood at 70 µM.
`O=C(NCc1ccc(C(F)(F)F)cc1)c1ncccc1O`: the selectivity ratio in data set [6] was less than 1. Further, the IC50 in [1], in data set [5] and in data set [2] was more than 20 µM in each case. The CC50 at 72 h in data set [3] was 31.4 µM. The EC50 in [4] came to 43.2 µM.
As for `O=c1oc2cccnc2c(=O)n1Cc1ccc(F)cc1`, in data set [7], the 50% cytotoxic concentration (CC50) at 72 h was 311 µM. Besides, the 50% inhibitory concentration (IC50) in data set [1], in data set [5] and in [2] was more than 20 µM in each case. Moreover, in data set [8], the selectivity ratio was 4.3. The EC50 in data set [9] was found to be 73.5 µM.
With `O=C(NCc1ccc(F)cc1)c1cc(O)ccn1`, the IC50 in data set [1], in data set [5] and in data set [2] was more than 20 µM in each case.
With `O=C(NCc1ccco1)c1ncccc1O`, the IC50 in [10] is 10 µM; in [1], more than 20 µM; in data set [5] it was more than 20 µM; in data set [2], 2.4 µM. Further, the selectivity ratio in data set [6] was 2.1. For the same molecule, the CC50 at 72 h in data set [3] is 575 µM. For the same molecule, the EC50 in data set [4] was 269 µM.
Regarding `CCCCN(Cc1ccc(F)cc1)C(=O)c1ncccc1O`, the IC50 is 14 µM in [10], more than 20 µM in data set [1], more than 20 µM in data set [5] and 12 µM in data set [2]. Also, the CC50 at 72 h in data set [7] is more than 660 µM. Also, the EC50 in data set [9] was more than 330 µM.
With `O=C(NCc1cccc2ccccc12)c1ncccc1O`, in [6], the selectivity ratio came out at 1.5. Moreover, the IC50 in data set [1], in data set [5] and in data set [2] was more than 20 µM in each case. Also, in data set [3], the CC50 at 72 h was found to be 88.8 µM. The EC50 in data set [4] was found to be 58.2 µM.
For `O=C(NCc1ccc(F)cc1)c1nc(N2CCCCS2(=O)=O)c2cccnc2c1O`, the selectivity ratio in data set [6] amounted to 52800. The concentration for half-maximal inhibition (IC50) stood at 0.0008 µM in data set [1] and 0.0054 µM in data set [5]. Also, the CC50 at 72 h in data set [3] amounted to 123 µM. The EC50 in data set [4] is 0.00233 µM.
Turning to `CC(C)CN(Cc1ccc(F)cc1)C(=O)c1ncccc1O`, the CC50 at 72 h in data set [7] stood at 247 µM. Moreover, the IC50 in data set [1], in [5] and in data set [2] was more than 20 µM each time. Besides, the selectivity ratio in data set [8] is less than 1. In [9], the EC50 came out at 270 µM.
Consider `O=C(NCc1ccc([N+](=O)[O-])cc1)c1ncccc1O`, for which, in [6], the selectivity ratio was determined as 4.8. Besides, the IC50 in data set [1] was more than 20 µM; in data set [5], more than 20 µM; in data set [2] it was 4 µM. In addition, the CC50 at 72 h in data set [3] was 127 µM. In addition, the EC50 in [4] stood at 26.4 µM.
Turning to `CC(C)CCN(Cc1ccc(F)cc1)C(=O)c1ncccc1O`, the CC50 at 72 h in data set [7] is 268 µM. Moreover, the IC50 in [1], in data set [5] and in data set [2] was more than 20 µM each time. Moreover, the selectivity ratio in [8] was 3.9. Further, the EC50 in [9] stood at 68.6 µM.
As for `O=C(NCc1cccs1)c1ncccc1O`, the IC50 in data set [10] was 8 µM; in [1], more than 20 µM; in data set [5], more than 20 µM; in [2], 7.5 µM. The selectivity ratio in data set [6] was 2.9. For the same molecule, the CC50 at 72 h in [3] was 218 µM. For the same molecule, the EC50 in [4] was 75.6 µM.
On to `O=c1oc2cccnc2c(=O)n1Cc1cccs1`, for which the CC50 at 72 h in [7] is 363 µM. Moreover, the IC50 in data set [1], in data set [5] and in data set [2] was more than 20 µM each time. Also, the selectivity ratio in [8] is 5.2. Further, the EC50 in data set [9] amounted to 69.9 µM.
Consider `O=C(NCc1ccc(F)cc1)c1cccc(O)n1`, for which the IC50 in [1], in data set [5] and in data set [2] was more than 20 µM throughout.
